The subject of assay [1] is HT-29. The experiment in a line: Cytotoxicity against human HT-29 cells assessed as reduction in cell viability after 72 hrs by CellTiter 96 aqueous one solution assay. It counts as functional, cell-based. The settings on record: HT-29, 72 h. In outline: (§1)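 Cells grown in RPMI 1640 with 10% FBS, penicillin and streptomycin; log-phase cells trypsinized, seeded, left overnight at 37 °C in 5% CO₂, then exposed 72 h to samples diluted from DMSO, with DMSO vehicle and paclitaxel control. Viability read by absorbance. IC50 taken relative to vehicle by nonlinear regression; triplicate, three independent experiments.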

Assay [2] deals with OVCAR-3. The experiment in a line: Cytotoxicity against human OVCAR3 cells assessed as reduction in cell viability after 72 hrs by CellTiter 96 aqueous one solution assay. In kind it is functional, cell-based. The settings on record: OVCAR-3, 72 h. In outline:
as §1

The subject of assay [3] is MDA-MB-231. The experiment in a line: Cytotoxicity against human MDA-MB-231 cells assessed as reduction in cell viability after 72 hrs by CellTiter 96 aqueous one solution assay. In kind it is functional, cell-based. The conditions noted are these: MDA-MB-231, 72 h. In outline: as §1
Assay [4] relates to MDA-MB-435. The experiment in a line: Cytotoxicity against human MDA-MB-435 cells assessed as reduction in cell viability after 72 hrs by CellTiter 96 aqueous one solution assay. It counts as functional, cell-based. The conditions noted are these: MDA-MB-435, 72 h. The method in brief: as §1
Assay [5] deals with HT-29. The experiment in a line: Inhibition of mitochondrial membrane potential in human HT-29 cells after 3 hrs by JC-1 staining based fluorescence assay. In kind it is functional, cell-based. The settings on record: HT-29, 3 h.
Assay [6] concerns the target Transcription factor p65 (Homo sapiens, UniProt Q04206). The experiment in a line: Inhibition of biotinylated consensus sequence binding to NF-kB p65 in human HeLa nuclear extracts after 3 hrs by ELISA.
Assay [7] relates to HeLa. The experiment in a line: Cytotoxicity against human HeLa cells assessed as reduction in cell viability after 72 hrs by CellTiter 96 aqueous one solution assay. It counts as functional, cell-based.
Assay [8] has as its system DU-145. Kind of assay: Cytotoxicity against human DU145 cells assessed as reduction in cell viability after 72 hrs by CellTiter 96 aqueous one solution assay. The conditions noted are these: DU-145, 72 h. It counts as functional, cell-based.

The values that follow come from ChEMBL document CHEMBL4229490, “Cytotoxic and NF-κB and mitochondrial transmembrane potential inhibitory pentacyclic triterpenoids from Syzygium corticosum and their semi-synthetic derivatives” (Bioorg Med Chem, 2018).

Converted amounts (≈) assume the structure as drawn.

The term IC50 denotes the point on the concentration scale where inhibition reaches its midpoint.

Transcription factor p65, sequence (Q04206 whole entry): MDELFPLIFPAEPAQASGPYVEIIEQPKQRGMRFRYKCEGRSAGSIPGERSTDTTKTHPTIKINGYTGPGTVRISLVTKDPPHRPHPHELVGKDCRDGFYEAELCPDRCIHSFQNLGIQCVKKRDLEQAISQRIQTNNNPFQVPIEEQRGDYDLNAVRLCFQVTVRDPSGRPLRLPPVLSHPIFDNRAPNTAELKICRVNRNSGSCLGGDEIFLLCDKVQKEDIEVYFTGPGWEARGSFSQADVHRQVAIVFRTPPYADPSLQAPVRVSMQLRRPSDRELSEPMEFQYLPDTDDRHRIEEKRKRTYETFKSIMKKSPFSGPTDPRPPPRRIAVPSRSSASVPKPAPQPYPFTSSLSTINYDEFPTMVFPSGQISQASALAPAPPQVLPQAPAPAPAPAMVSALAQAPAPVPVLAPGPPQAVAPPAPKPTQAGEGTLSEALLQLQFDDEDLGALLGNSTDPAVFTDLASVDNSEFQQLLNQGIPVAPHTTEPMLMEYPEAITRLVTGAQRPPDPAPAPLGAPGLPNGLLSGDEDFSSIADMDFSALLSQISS

Take `COc1cc(C=O)cc(OC)c1O`: the IC50 in assay [1], in assay [2], in assay [3] and in assay [4] was over 10 µM in each case.
Take `CC(=O)/C=C/[C@]12O[C@@]1(C)C[C@@H](O)CC2(C)C`: the IC50 in assay [1], in assay [2], in assay [3] and in assay [4] was over 10 µM in each case.
On to `C=C(C)[C@@H]1CC[C@]2(C(=O)OC)CC[C@]3(C(=O)O)[C@H](CC[C@@H]4[C@@]5(C)CC[C@H](O)C(C)(C)[C@@H]5CC[C@]43C)[C@@H]12`, for which the IC50 in assay [5] is over 10 µM; in assay [1], over 10 µM; in assay [3] it was over 10 µM; in assay [6], 1.5 µM.
Regarding `CC(=O)CC[C@@H](C1=C[C@@](C)(O)CCC1=O)C(C)C`, the IC50 in assay [1], in assay [2], in assay [3] and in assay [4] was over 10 µM in each case.
As to `C=C(C)[C@@H]1CC[C@]2(C(=O)O)CC[C@]3(CO)[C@H](CC[C@@H]4[C@@]5(C)CC[C@H](O)C(C)(C)[C@@H]5CC[C@]43C)[C@@H]12`, the IC50 in assay [5], in assay [1], in assay [2], in assay [3], in assay [4] and in assay [6] was over 10 µM each time.
`C=C(C)[C@H](O)CC[C@](C)(O)[C@H]1CC[C@]2(C)[C@@H]1CC[C@@H]1[C@@]3(C)CC[C@H](O)C(C)(C)[C@@H]3CC[C@]12C`: the IC50 in assay [1], in assay [2], in assay [3] and in assay [4] was over 10 µM in each case.
In the case of `CC1=CC(=O)CC(C)(C)[C@H]1/C=C/[C@@H](C)O`, the IC50 in assay [1], in assay [2], in assay [3] and in assay [4] was over 10 µM each time.
Regarding `COc1c(C)c(O)c2c(c1C)O[C@H](c1ccc(O)cc1)CC2=O`, the IC50 in assay [1] is over 10 µM; in assay [2], over 10 µM; in assay [3], over 10 µM; in assay [4], 6 µM.
Take `C[C@H]1[C@H](C)CC[C@]2(C(=O)O)CC[C@]3(C)C(=CC[C@@H]4[C@@]5(C)CC[C@H](OC(=O)c6ccc(Cl)cc6)C(C)(C)[C@@H]5CC[C@]43C)[C@H]12`: the IC50 in assay [5], in assay [1], in assay [3] and in assay [6] was over 10 µM each time.
Turning to `COc1c(O)cc2c(=O)oc3c4c(cc5c(=O)oc1c2c35)OCO4`, the IC50 in assay [5], in assay [1], in assay [2], in assay [3] and in assay [4] was over 10 µM each time.
Turning to `COc1c(OC)c2oc(=O)c3cc4c(c5oc(=O)c(c1OC)c2c53)OCO4`, the IC50 in assay [5], in assay [1], in assay [2], in assay [4] and in assay [6] was over 10 µM throughout.
In the case of `C=C(C)[C@@H]1CC[C@]2(C(=O)O)CC[C@]3(C)[C@H](CC[C@@H]4[C@@]5(C)C[C@@H](O)[C@H](OC(=O)/C=C/c6ccc(O)cc6)C(C)(C)[C@@H]5CC[C@]43C)[C@@H]12`, the IC50 in assay [5] is over 10 µM; in assay [1] it was over 10 µM; in assay [2], over 10 µM; in assay [3], over 10 µM; in assay [4] it was over 10 µM; in assay [6], 4.7 µM.
In the case of `C=C(C)[C@@H]1CC[C@]2(C(=O)O)CC[C@]3(C(=O)O)[C@H](CC[C@@H]4[C@@]5(C)CC[C@H](O)C(C)(C)[C@@H]5CC[C@]43C)[C@@H]12`, the IC50 in assay [5], in assay [1], in assay [2], in assay [3], in assay [4] and in assay [6] was over 10 µM each time.
As for `C=C(C)[C@@H]1CC[C@]2(C(=O)O)CC[C@]3(C)[C@H](CC[C@@H]4[C@@]5(C)CC[C@H](OC(=O)/C=C/c6ccc(O)c(OC)c6)C(C)(C)[C@@H]5CC[C@]43C)[C@@H]12`, the IC50 in assay [5] was 0.51 µM; in assay [1] it was over 10 µM; in assay [3] it was over 10 µM; in assay [6] it was 5.4 µM.
For `COc1cc2c(=O)oc3c(OC)c(O)cc4c(=O)oc(c1OC)c2c34`, the IC50 in assay [5] was over 10 µM; in assay [1], over 10 µM; in assay [2], over 10 µM; in assay [4], over 10 µM; in assay [6], 1.6 µM.
On to `CC(=O)/C=C/[C@@]1(O)C(C)=CC(=O)CC1(C)C`, for which the IC50 in assay [5], in assay [1], in assay [2] and in assay [4] was over 10 µM each time.
In the case of `C=C(C)[C@@H]1CC[C@]2(C(=O)O)CC[C@]3(C)[C@H](CC[C@@H]4[C@@]5(C)C[C@@H](O)[C@H](O)C(C)(C)[C@@H]5CC[C@]43C)[C@@H]12` [ALPHITOLIC ACID], the IC50 in assay [5] is over 10 µM; in assay [1], over 10 µM; in assay [2] it was over 10 µM; in assay [3], over 10 µM; in assay [4], over 10 µM; in assay [6], 8.7 µM.
With `C=C(C)[C@@H]1CC[C@]2(C(=O)O)CC[C@]3(C)[C@H](CC[C@@H]4[C@@]5(C)CC[C@H](O)C(C)(C)[C@@H]5CC[C@]43C)[C@@H]12` [BETULINIC ACID], the IC50 is 3.5 µM in assay [5], over 10 µM in assay [1] and over 10 µM in assay [3].
Regarding `C=C(C)[C@@H]1CC[C@]2(CO)CC[C@]3(C)[C@H](CC[C@@H]4[C@@]5(C)CC[C@H](O)C(C)(C)[C@@H]5CC[C@]43C)[C@@H]12` [BETULIN], the IC50 is over 10 µM in assay [5]; over 10 µM in assay [1]; over 10 µM in assay [2]; over 10 µM in assay [3]; over 10 µM in assay [4]; 8.8 µM in assay [6].
Consider `CC1=CC(=O)CC(C)(C)[C@@]1(O)/C=C/[C@@H](C)O` [BLUMENOL A], for which the IC50 in assay [5], in assay [1], in assay [2], in assay [3], in assay [4] and in assay [6] was over 10 µM in each case.
In the case of `CC1(C)CC[C@]2(CO)CC[C@]3(C)C(=CC[C@@H]4[C@@]5(C)CC[C@H](O)C(C)(C)[C@@H]5CC[C@]43C)[C@@H]2C1` [ERYTHRODIOL], the IC50 in assay [5], in assay [1], in assay [2], in assay [3], in assay [4] and in assay [6] was over 10 µM throughout.
On to `CC1(C)C[C@H](O)C[C@@]2(C)OC(=O)C=C12` [LOLIOLIDE], for which the IC50 in assay [5], in assay [1], in assay [2], in assay [3], in assay [4] and in assay [6] was over 10 µM throughout.
In the case of `CC1(C)CC[C@]2(C(=O)O)CC[C@]3(C)C(=CC[C@@H]4[C@@]5(C)CC[C@H](O)C(C)(C)[C@@H]5CC[C@]43C)[C@@H]2C1` [OLEANOLIC_ACID], the IC50 was over 10 µM in assay [5]; over 10 µM in assay [1]; over 10 µM in assay [2]; over 10 µM in assay [3]; over 10 µM in assay [4]; 2.4 µM in assay [6].
`CC(=O)O[C@H]1C(=O)[C@@]2(C)[C@H]([C@H](OC(=O)c3ccccc3)[C@]3(O)C[C@H](OC(=O)[C@H](O)[C@@H](NC(=O)c4ccccc4)c4ccccc4)C(C)=C1C3(C)C)[C@]1(OC(C)=O)CO[C@@H]1C[C@@H]2O` [PACLITAXEL]: the IC50 amounted to 0.009 µM in assay [1], 0.013 µM in assay [2], 0.017 µM in assay [3] and 0.013 µM in assay [4].
Turning to `COc1c(C)c(O)c2c(=O)cc(-c3ccc(O)cc3)oc2c1C` [SIDEROXYLIN], the IC50 in assay [5], in assay [1], in assay [2], in assay [3], in assay [4] and in assay [6] was over 10 µM throughout.
For the compound `C[C@H]1[C@H](C)CC[C@]2(C(=O)O)CC[C@]3(C)C(=CC[C@@H]4[C@@]5(C)CC[C@H](O)C(C)(C)[C@@H]5CC[C@]43C)[C@H]12` [URSOLIC ACID], the IC50 in assay [5] is 3.5 µM; in assay [7], 11.1 to 13.1 µg/mL (≈ 24.3 to 28.7 µM); in assay [1] it was 11.1 µg/mL; in assay [3] it was 5.9 µM; in assay [4] it was 13.1 µg/mL; in assay [6], 0.031 µM. The IC50 in assay [8] is 11.1 to 13.1 µg/mL (≈ 24.3 to 28.7 µM).
`C[C@H]1[C@H](C)CC[C@]2(CO)CC[C@]3(C)C(=CC[C@@H]4[C@@]5(C)CC[C@H](O)C(C)(C)[C@@H]5CC[C@]43C)[C@H]12` [UVAOL]: the IC50 in assay [5], in assay [1], in assay [2], in assay [3], in assay [4] and in assay [6] was over 10 µM each time.
